{"source": "ChEMBL document CHEMBL1806375", "about": "“Synthesis, molecular modeling and bio-evaluation of cycloalkyl fused 2-aminopyrimidines as antitubercular and antidiabetic agents” (Bioorg Med Chem Lett, 2011)", "key": {"[1]": {"test_system": "Mycobacterium tuberculosis", "assay": "Antimycobacterial activity against Mycobacterium tuberculosis H37Rv after 30 days by agar microdilution method", "type": "functional", "procedure,_shortened": "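Virulent M. tuberculosis H37Rv strain tested by agar microdilution. Isoniazid and ethambutol served as reference drugs. Read-out is the MIC.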"}, "[2]": {"organism": "Rattus norvegicus", "assay": "Inhibition of albino rat intestine alpha-glucosidase using p-nitrophenyl-alpha-D-glucopyranoside as substrate at 100 uM"}, "[3]": {"target": "T1, Glycogen phosphorylase, liver form (Rattus norvegicus) (UniProt P09811)", "T1 sequence (whole entry)": "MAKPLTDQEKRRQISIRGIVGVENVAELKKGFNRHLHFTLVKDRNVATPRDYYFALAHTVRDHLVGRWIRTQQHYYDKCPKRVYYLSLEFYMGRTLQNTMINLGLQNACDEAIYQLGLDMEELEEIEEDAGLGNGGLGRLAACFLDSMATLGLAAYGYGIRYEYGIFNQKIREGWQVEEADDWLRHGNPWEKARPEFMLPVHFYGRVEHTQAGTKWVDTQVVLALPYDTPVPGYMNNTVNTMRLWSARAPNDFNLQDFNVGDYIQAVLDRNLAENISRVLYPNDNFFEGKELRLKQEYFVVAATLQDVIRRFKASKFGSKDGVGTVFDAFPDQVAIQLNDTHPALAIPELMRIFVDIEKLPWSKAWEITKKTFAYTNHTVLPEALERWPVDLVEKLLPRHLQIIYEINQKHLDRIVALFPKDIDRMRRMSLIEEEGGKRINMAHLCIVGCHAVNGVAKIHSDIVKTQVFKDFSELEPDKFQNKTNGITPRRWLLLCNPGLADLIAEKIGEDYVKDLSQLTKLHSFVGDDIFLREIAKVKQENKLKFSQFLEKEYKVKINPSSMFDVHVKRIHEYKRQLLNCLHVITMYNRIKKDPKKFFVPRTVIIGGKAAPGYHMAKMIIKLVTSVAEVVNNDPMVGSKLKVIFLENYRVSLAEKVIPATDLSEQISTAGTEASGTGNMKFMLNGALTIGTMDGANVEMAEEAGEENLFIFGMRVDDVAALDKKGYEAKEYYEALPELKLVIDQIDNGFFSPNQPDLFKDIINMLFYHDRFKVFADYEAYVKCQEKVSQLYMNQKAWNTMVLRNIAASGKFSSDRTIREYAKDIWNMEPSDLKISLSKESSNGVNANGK", "assay": "Inhibition of Wistar rat liver glycogen phosphorylase at 100 uM after 30 mins"}, "[4]": {"test_system": "Vero", "assay": "Cytotoxicity against african green monkey Vero cells at 10 times MIC of Mycobacterium tuberculosis H37Rv after 24 hrs by MTS assay", "type": "cell-based", "conditions": "chlorocebus sabaeus"}, "[5]": {"assay": "Cytotoxicity against mouse bone marrow macrophages at 10 times MIC after 48 hrs by MTS assay", "type": "cell-based", "conditions": "macrophage"}, "[6]": {"test_system": "Mycobacterium tuberculosis", "assay": "Antimycobacterial activity against Mycobacterium tuberculosis H37Rv infected in mouse bone marrow macrophages assessed as intracellular growth inhibition at 3.12 ug/ml after 4 days", "type": "functional", "conditions": "96 h, read-out: GI"}, "[7]": {"test_system": "Mycobacterium tuberculosis", "assay": "Antimycobacterial activity against Mycobacterium tuberculosis H37Rv infected in mouse bone marrow macrophages assessed as intracellular growth inhibition after 4 days", "type": "functional"}}}
{"smiles": "Nc1nc(Cc2ccco2)c2c(n1)/C(=C/Cc1ccco1)CCC2", "values": [{"measurement": "MIC", "setting": "[1]", "value": "> 12.5", "unit": "µg/mL"}]}
{"smiles": "Nc1nc2c(c(-c3ccc(Br)cc3)n1)CCCC/C2=C\\c1ccc(Br)cc1", "values": [{"measurement": "MIC", "setting": "[1]", "value": "> 12.5", "unit": "µg/mL"}, {"measurement": "inhibition", "setting": "[2]", "value": -5.86, "unit": "%"}]}
{"smiles": "Nc1nc2c(c(-c3ccc(Cl)cc3)n1)CCC/C2=C\\c1ccc(Cl)cc1", "values": [{"measurement": "MIC", "setting": "[1]", "value": "> 12.5", "unit": "µg/mL"}]}
{"smiles": "Nc1nc2c(c(-c3ccc(OCc4ccccc4)cc3)n1)CCC/C2=C\\c1ccc(OCc2ccccc2)cc1", "values": [{"measurement": "inhibition", "setting": "[3]", "value": -0.87, "unit": "%"}, {"measurement": "MIC", "setting": "[1]", "value": "> 12.5", "unit": "µg/mL"}]}
{"smiles": "COc1cc(/C=C2\\CCCCc3c2nc(N)nc3-c2cc(OC)c(OC)c(OC)c2)cc(OC)c1OC", "values": [{"measurement": "MIC", "setting": "[1]", "value": "> 12.5", "unit": "µg/mL"}]}
{"smiles": "Nc1nc2c(c(-c3ccc4ccccc4c3)n1)CCCC/C2=C\\c1ccc2ccccc2c1", "values": [{"measurement": "Activity", "setting": "[4]", "value": "Non-toxic"}, {"measurement": "MIC", "setting": "[1]", "value": 3.12, "unit": "µg/mL"}, {"measurement": "Activity", "setting": "[5]", "value": "Non-toxic"}, {"measurement": "inhibition of growth at 3.12 µg/mL", "setting": "[6]", "value": 58, "unit": "%"}]}
{"smiles": "Nc1nc2c(c(-c3ccccc3)n1)CCC/C2=C\\c1ccccc1", "values": [{"measurement": "inhibition", "setting": "[3]", "value": -6.1, "unit": "%"}, {"measurement": "MIC", "setting": "[1]", "value": 6.25, "unit": "µg/mL"}]}
{"smiles": "COc1ccc(/C=C2\\CCCCc3c2nc(N)nc3-c2ccc(OC)cc2)cc1", "values": [{"measurement": "MIC", "setting": "[1]", "value": "> 12.5", "unit": "µg/mL"}]}
{"smiles": "Nc1nc2c(c(-c3ccc(F)cc3)n1)CCC/C2=C\\c1ccc(F)cc1", "values": [{"measurement": "MIC", "setting": "[1]", "value": 12.5, "unit": "µg/mL"}]}
{"smiles": "Nc1nc(Cc2ccco2)c2c(n1)/C(=C/Cc1ccco1)CCCC2", "values": [{"measurement": "inhibition", "setting": "[3]", "value": 34.3, "unit": "%"}, {"measurement": "MIC", "setting": "[1]", "value": "> 12.5", "unit": "µg/mL"}, {"measurement": "inhibition", "setting": "[2]", "value": -4.87, "unit": "%"}]}
{"smiles": "Nc1nc2c(c(-c3ccc(Cl)cc3)n1)CCCC/C2=C\\c1ccc(Cl)cc1", "values": [{"measurement": "MIC", "setting": "[1]", "value": "> 12.5", "unit": "µg/mL"}, {"measurement": "inhibition", "setting": "[2]", "value": 11.4, "unit": "%"}]}
{"smiles": "Nc1nc2c(c(-c3cccc4ccccc34)n1)CCC/C2=C\\c1cccc2ccccc12", "values": [{"measurement": "inhibition", "setting": "[3]", "value": 11.3, "unit": "%"}, {"measurement": "MIC", "setting": "[1]", "value": 12.5, "unit": "µg/mL"}, {"measurement": "inhibition", "setting": "[2]", "value": 13.7, "unit": "%"}]}
{"smiles": "Nc1nc2c(c(-c3ccccc3)n1)CCCC/C2=C\\c1ccccc1", "values": [{"measurement": "MIC", "setting": "[1]", "value": "> 12.5", "unit": "µg/mL"}, {"measurement": "inhibition", "setting": "[2]", "value": -0.07, "unit": "%"}]}
{"smiles": "Nc1nc2c(c(-c3ccc4ccccc4c3)n1)CCC/C2=C\\c1ccc2ccccc2c1", "values": [{"measurement": "inhibition", "setting": "[3]", "value": -5, "unit": "%"}, {"measurement": "MIC", "setting": "[1]", "value": 6.25, "unit": "µg/mL"}, {"measurement": "inhibition", "setting": "[2]", "value": -6, "unit": "%"}]}
{"smiles": "Nc1nc2c(c(-c3cccc4ccccc34)n1)CCCC/C2=C\\c1cccc2ccccc12", "values": [{"measurement": "MIC", "setting": "[1]", "value": "> 12.5", "unit": "µg/mL"}]}
{"smiles": "COc1cc(/C=C2\\CCCc3c2nc(N)nc3-c2cc(OC)c(OC)c(OC)c2)cc(OC)c1OC", "values": [{"measurement": "MIC", "setting": "[1]", "value": "> 12.5", "unit": "µg/mL"}]}
{"smiles": "NNC(=O)c1ccncc1", "note": "[ISONIAZID]", "values": [{"measurement": "growth inhibition (GI)", "setting": "[7]", "value": ">=99%"}, {"measurement": "MIC", "setting": "[1]", "value": 0.75, "unit": "µg/mL"}]}
{"smiles": "COc1ccc(/C=C2\\CCCc3c2nc(N)nc3-c2ccc(OC)c(OC)c2)cc1OC", "values": [{"measurement": "MIC", "setting": "[1]", "value": "> 12.5", "unit": "µg/mL"}]}
{"smiles": "CC[C@@H](CO)NCCN[C@@H](CC)CO", "note": "[ETHAMBUTOL]", "values": [{"measurement": "MIC", "setting": "[1]", "value": 3.25, "unit": "µg/mL"}]}
{"smiles": "COc1ccc(/C=C2\\CCCc3c2nc(N)nc3-c2ccc(OC)cc2)cc1", "values": [{"measurement": "inhibition", "setting": "[3]", "value": -10, "unit": "%"}, {"measurement": "MIC", "setting": "[1]", "value": "> 12.5", "unit": "µg/mL"}]}
{"smiles": "COc1ccc(/C=C2\\CCCCc3c2nc(N)nc3-c2ccc(OC)c(OC)c2)cc1OC", "values": [{"measurement": "MIC", "setting": "[1]", "value": 6.25, "unit": "µg/mL"}, {"measurement": "inhibition", "setting": "[2]", "value": -6.4, "unit": "%"}]}
{"smiles": "Nc1nc2c(c(-c3ccc(Br)cc3)n1)CCC/C2=C\\c1ccc(Br)cc1", "values": [{"measurement": "MIC", "setting": "[1]", "value": 12.5, "unit": "µg/mL"}]}
